OX1R antag-1 – OX1R (human) antagonism. 330,000 compounds, 1.8% hits. OX1R-expressing cells, FRET antagonist read-out. O43613. AID 485270. inhibition, % at 6.6 µM; in the data active = inhibition mostly above about 38%, no sharp cut-off; inactive = mostly below about 40%;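 note: 0% = agonist challenge alone and 100% = reference antagonist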
Target sequence (O43613 whole entry, looked up): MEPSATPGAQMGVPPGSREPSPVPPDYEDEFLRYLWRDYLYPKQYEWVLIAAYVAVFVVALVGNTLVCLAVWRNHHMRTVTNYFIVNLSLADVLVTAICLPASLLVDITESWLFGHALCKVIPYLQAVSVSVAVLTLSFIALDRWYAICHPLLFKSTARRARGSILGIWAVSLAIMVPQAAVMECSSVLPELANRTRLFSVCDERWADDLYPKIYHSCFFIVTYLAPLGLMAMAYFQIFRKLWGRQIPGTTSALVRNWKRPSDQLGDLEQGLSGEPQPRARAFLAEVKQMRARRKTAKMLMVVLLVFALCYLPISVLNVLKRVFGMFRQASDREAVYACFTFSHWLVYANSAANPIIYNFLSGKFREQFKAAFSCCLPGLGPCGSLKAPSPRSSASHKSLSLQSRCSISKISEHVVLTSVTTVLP
TAAR1 antagonist – antagonists of human TAAR1. CHO RD-HGA16 TAAR1, Fluo-8 calcium fluorescence, antagonist. inhibition, % at 3 µM. 360,000 compounds, 1.5% hits;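 active = inhibition above a per-plate cutoff, the mean inhibition of test compounds on that plate plus 3 SD, cut at about 49% in these data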;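 note: 0% = DMSO plus EC80 beta-PEA response and 100% = DMSO alone without agonist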
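Assay system: CHO-derived RD-HGA16 cells stably expressing human TAAR1 plus Gα16. Timing: 140 s kinetic read after compound, 140 s after agonist. Technique: kinetic Fluo-8 calcium fluorescence measurement. Measure: % inhibition of agonist calcium response.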
TAAR1 agonist – agonists of human TAAR1 | Q96RJ0 | CHO RD-HGA16 TAAR1, Fluo-8 calcium fluorescence; vehicle wells 0%, saturating PEA agonist 100% | activation, % at 3 µM | 360,000 compounds, 0.99% hits | AID 624467;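 active = activation above the mean activation of all test compounds in the run plus 3 SD, cut at about 38% in these data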
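Test system: RD-HGA16 (CHO) cells co-expressing Gα16 and hTAAR1; dosing: one-point dosing at 3 µM (nominal); timing: 17-24 h seeding, 75 min 37 °C dye, 30 min RT; signal: kinetic Fluo-8 calcium fluorescence; read-out basis: % activation relative to PEA EC100 response; controls: DMSO and PEA EC100; replicates: n 1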
CHO parental Ca – counter-screen: ATP calcium response change in parental CHO cells; inhibition, % at 5.6 µM; parental CHO-K1, ATP-induced calcium, Fluo-8 fluorescence; 330,000 compounds, 0.63% hits;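 active = inhibition above that plate's mean sample inhibition plus 3 SD, cut at about 26% in these data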;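 note: 0% = ATP-challenged DMSO wells and 100% = DMSO wells without ATP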
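Test system: untransfected parental CHO cell line; also added: ATP stimulus; dosing: 5.6 µM, single dose; signal: calcium-sensitive Fluo-8 fluorescence; measure: percent inhibition of ATP-evoked calcium rise, normalized to controls; benchmarks: low control ATP plus DMSO, high control DMSO only; replication: one well per compound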
GalR3 antag – blocks the human galanin receptor 3; HEK293 GalR3-CNG cAMP membrane potential fluorescence; galR3 body fused to GalR1 C-terminus; inhibition, % at 3 µM; AID 651719; O60755; 360,000 compounds, 0.44% hits;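 active = inhibition above the screen-wide average plus 3 SD, cut at about 13% in these data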;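 note: forskolin and galanin both at EC90 stimulate the cells; cAMP rise reported by CNG channel membrane potential dye signal; 0% = forskolin plus galanin with DMSO and 100% = forskolin alone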
OX1R antag-2 – blocks the human orexin 1 receptor; O43613; CHO/OX1R cells, Fluo-8 calcium fluorescence, orexin A; inhibition, % at 5 µM; 330,000 compounds, 0.43% hits;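 active = inhibition above its plate's threshold, mean inhibition of all tested compounds on the plate plus 3 SD, cut at about 37% in these data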;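 note: 0% = orexin A challenge wells and 100% = SB-334867-A antagonist wells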
The depositor's hits bear a star; x = no result given. An excerpt weighted towards active compounds, which were near 4.2% of everything screened.

SMILES	OX1R antag-1	TAAR1 antagonist	TAAR1 agonist	CHO parental Ca	GalR3 antag	OX1R antag-2
Cc1ccn2c(-c3csc(NCc4ccccc4)n3)c(C)nc2c1	59	39	8	28	-7	43*
O=S(=O)(NCc1ccccc1)c1ccc(-c2cnc(C3CC3)o2)cc1	16	2	-1	-11	-3	-4
CCOc1ccc(-n2c(SCc3ccc(C#N)cc3)nnc2-c2cccnc2)cc1	27	-13	10	-30	63*	-35
Cc1cccc(Nc2ccc3nonc3c2[N+](=O)[O-])c1C	8	-5	-1	3	-8	5
NCCCC[C@@H]1NC(=O)c2cc([N+](=O)[O-])cc(I)c2SC[C@@H](C(N)=O)NC(=O)[C@H](Cc2ccc(O)cc2)NC1=O	73*	x	x	8	x	-16
CC(=O)OCCCNc1cc(SCc2ccco2)c2nonc2c1[N+](=O)[O-]	73*	7	-1	-19	2	-25
COc1ccc(C(=O)c2ccc(N(C)C)cc2)c2ccccc12	22	13	13	33*	-6	58*
CCOC(=O)c1nn(-c2ccc(F)cc2)c2nc(-c3ccccc3)c(C#N)c(=O)n12	23	-14	0	-10	-12	-32
Cc1ccc(/C=N/n2c(C3CCCCC3)n[nH]c2=S)cc1	-3	-12	8	43*	-9	14
CN(c1ccccc1)S(=O)(=O)c1ccc(Cl)c(C(=O)OCC(=O)c2c(N)n(C)c(=O)n(C)c2=O)c1	x	61*	12	x	-5	x
OC(CNC1CCCCC1)CON=C1CCSc2c(Cl)cccc21 (stereo unspecified)	x	18	40*	x	-8	x
Cc1ccc(OCCSCc2nnc(NC(=O)Nc3cccc(Cl)c3)s2)cc1	14	7	12	-14	-2	-20
O=C(CCn1c(=O)[nH]c2ccsc2c1=O)N1CCN(c2cccc(Cl)c2)CC1	27	7	5	-18	-2	-23
O=C(NNC(=O)c1cc2ccccc2oc1=O)c1ccccc1[N+](=O)[O-]	77*	-9	2	-4	-2	-11
O=[N+]([O-])c1cnccc1Nc1cccc(F)c1	75*	5	0	-6	-1	-8
O=C(NCc1ccccc1)c1cccc2c(-c3cccnc3)coc12	x	25	9	x	-5	x
Cc1ccc(CNC(=O)CCc2ccccc2)cc1	4	-18	0	-1	-3	-19
CCCC(=O)Nc1cc(S(=O)(=O)N2CCOCC2)ccc1N1CCCCC1	15	-6	-1	-12	-7	-8
COCCn1c(SCC#N)nnc1-c1ccc([N+](=O)[O-])cc1	72*	22	8	-6	-6	-15
O=C(CN1C(=O)c2ccc([N+](=O)[O-])cc2C1=O)NCc1ccc(C(=O)O)cc1	62*	-4	2	0	-2	-12
COC(=O)c1ccc(Oc2nc(Nc3ccc(C)c(C)c3)nc(N(C)C)n2)cc1	39*	20	9	-35	-4	-51
O=C(NCCc1c[nH]c2ccccc12)c1cc(Cl)c2c(c1)OCO2	3	22	0	-13	-2	-12
CCC(CC)C(=O)c1c[nH]c(C(=O)NCc2cccs2)c1	6	3	4	-17	-3	-13
O=C(COc1ccccc1)Nc1ccc(-c2ccc(N3CCOCC3)nn2)cc1	19	-2	3	-7	-5	-22
COc1cc(Nc2ccc(S(N)(=O)=O)cc2)c([N+](=O)[O-])nc1[N+](=O)[O-]	48*	0	-1	11	0	-8
SMILES	OX1R antag-1	TAAR1 antagonist	TAAR1 agonist	CHO parental Ca	GalR3 antag	OX1R antag-2
CC(NCCCOc1cccc2ccccc12)c1ccccc1 (stereo unspecified)	-14	36	45*	6	-15	-17
c1ccc(Nc2ncnc3sc4c(c23)CCC4)cc1	7	-13	23	-15	1	-21
COc1ccccc1-c1nnc2sc(-c3ccc(N(C)C)cc3)nn12	69*	0	-2	-19	11	14
CC(C)n1c(CN(C)Cc2ccccc2)nc2c1c(=O)n(C)c(=O)n2C	54*	31	10	69*	-8	16
O=C1CN(C(=O)COC(=O)Cc2ccsc2)c2ccccc2N1	12	-2	15	-5	-5	-7
Cc1ccc(NC(=O)COc2ccccc2CNC(C)(C)CC(C)(C)C)cc1	6	-3	46*	-10	-2	-14
O=C(c1sc(N2CCOCC2)nc1-c1ccccc1)N1CCCCC1	26	-5	-1	-19	-3	-17
CCCCC(O)CN1CCC(c2ccccc2)CC1 (stereo unspecified)	11	13	2	8	-7	0
CSc1cccc(N2CC(C(=O)N(Cc3nnc(-c4ccccc4Cl)o3)C3CC3)CC2=O)c1 (stereo unspecified)	58*	25	8	-10	-2	5
COC(=O)c1cc2ccccc2oc1=O	31	-13	4	-4	1	-21
O=C(Nc1ccnn1C1CCN(Cc2cccc(F)c2F)CC1)C1CCCC1	10	-4	1	-21	0	-25
CCOc1cccc(-c2c(C(=O)N/N=C/c3ccc(C)o3)nnn2-c2nonc2N)c1	11	24	62*	5	-2	4
CC(=O)c1ccc(NC(=O)COC(=O)/C=C/c2cccs2)cc1	50*	19	12	-16	-4	26
COCCn1c(N)c(C(=O)NCC2CCCO2)c2nc3ccccc3nc21 (stereo unspecified)	38	49*	15	-17	-4	-18
OCC1N=C(c2ccccn2)OC1c1ccccc1 (stereo unspecified)	3	8	2	1	-2	-10
COCCNC(=O)C(c1ccc(F)cc1)N(Cc1cccs1)C(=O)CCC(=O)Nc1ccccn1 (stereo unspecified)	76*	1	0	-18	-8	17
O=C(Nc1ccc([N+](=O)[O-])cc1)Nc1nc(-c2ccc(Cl)s2)cs1	28	3	11	57*	-7	28
Cc1cccc(NC(=O)CCCCCN2C(=O)[C@@H]3Cc4ccccc4CN3C2=O)c1	4	24	2	-39	-6	-28
C=CCNC(=S)N1CCC(C(=O)c2ccc(C)cc2)CC1	-2	4	1	-7	-9	-19
Nc1ccc2c3c(cccc13)-c1ccccc1-2	x	72*	82*	x	-5	x

Compound activity as filed in PubChem.
